Test results reported in ChEMBL document CHEMBL1177688, “Synthesis of novel pyrazolic analogues of chalcones and their 3-aryl-4-(3-aryl-4,5-dihydro-1H-pyrazol-5-yl)-1-phenyl-1H-pyrazole derivatives as potential antitumor agents” (2010).

Legend:
Assay type in all cases: functional
ACHN = assay: Antiproliferative activity against human ACHN cells after 48 hrs by SRB assay
Procedure, shortened: (§1)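 NCI 60-cell human tumour line panel. Continuous 48 h drug exposure at five concentrations (100, 10, 1.0, 0.1, 0.01 µM). Cell growth estimated by sulforhodamine B protein staining. GI50 = concentration giving 50% reduction in net protein increase versus control cells over the incubation. LC50 = molar concentration killing 50% of cells.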

KM12 = assay: Antiproliferative activity against human KM12 cells after 48 hrs by SRB assay; conditions: KM12, 48 h, read-out: LC50 (the source's name)
Procedure, shortened: (§2)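 NCI 60-cell-line human tumour panel, secondary five-dose screen. Compounds tested at 100, 10, 1.0, 0.1 and 0.01 µM with 48 h continuous exposure. Cell growth was estimated by sulforhodamine B protein staining. GI50 is the concentration giving a 50% reduction in net protein increase relative to untreated control cells over the incubation. TGI and LC50 were also derived.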

OVCAR-8 = assay: Antiproliferative activity against human OVCAR8 cells after 48 hrs by SRB assay; conditions: OVCAR-8, 48 h; for CC50: read-out: LC50 (the source's name); procedure, shortened: as §2
UO-31 = assay: Antiproliferative activity against human UO31 cells after 48 hrs by SRB assay; conditions: UO-31, 48 h; for CC50: read-out: LC50 (the source's name); procedure, shortened: as §2
MCF7 = assay: Antiproliferative activity against human MCF7 cells after 48 hrs by SRB assay; conditions: MCF7, 48 h, read-out: LC50 (the source's name); procedure, shortened: as §2
SNB-75 = assay: Antiproliferative activity against human SNB75 cells after 48 hrs by SRB assay; conditions: SNB-75, 48 h; procedure, shortened: as §2
NCI-H522 = assay: Antiproliferative activity against human NCI-H522 cells after 48 hrs by SRB assay; conditions: NCI-H522, 48 h; procedure, shortened: as §2
UACC-257 = assay: Antiproliferative activity against human UACC257 cells after 48 hrs by SRB assay; conditions: UACC-257, 48 h; procedure, shortened: as §2
HOP-92 = assay: Antiproliferative activity against human HOP92 cells after 48 hrs by SRB assay; conditions: HOP-92, 48 h; procedure, shortened: as §2
OVCAR-5 = assay: Antiproliferative activity against human OVCAR5 cells after 48 hrs by SRB assay; conditions: OVCAR-5, 48 h; for CC50: read-out: LC50 (the source's name); procedure, shortened: as §2
RXF 393 = assay: Antiproliferative activity against human RXF393 cells after 48 hrs by SRB assay; conditions: RXF 393, 48 h; procedure, shortened: as §1
TK-10 = assay: Antiproliferative activity against human TK10 cells after 48 hrs by SRB assay; conditions: TK-10, 48 h; for CC50: read-out: LC50 (the source's name); procedure, shortened: as §2
COLO 205 = assay: Antiproliferative activity against human COLO205 cells after 48 hrs by SRB assay; conditions: COLO 205, 48 h; procedure, shortened: as §1
A498 = assay: Antiproliferative activity against human A498 cells after 48 hrs by SRB assay; conditions: A498, 48 h; for CC50: read-out: LC50 (the source's name); procedure, shortened: as §2
HT-29 = assay: Antiproliferative activity against human HT-29 cells after 48 hrs by SRB assay; conditions: HT-29, 48 h, read-out: LC50 (the source's name); procedure, shortened: as §2
[1] = Antiproliferative activity against human […] cells after 48 hrs by SRB assay; procedure, shortened: as §2
SR = assay: Antiproliferative activity against human SR cells after 48 hrs by SRB assay; procedure, shortened: as §2
SNB-19 = assay: Antiproliferative activity against human SNB19 cells after 48 hrs by SRB assay; conditions: SNB-19, 48 h; for CC50: read-out: LC50 (the source's name); procedure, shortened: as §2
SK-MEL-2 = assay: Antiproliferative activity against human SK-MEL-2 cells after 48 hrs by SRB assay; conditions: SK-MEL-2, 48 h; for CC50: read-out: LC50 (the source's name); procedure, shortened: as §2
UACC-62 = assay: Antiproliferative activity against human UACC62 cells after 48 hrs by SRB assay; conditions: UACC-62, 48 h; for CC50: read-out: LC50 (the source's name); procedure, shortened: as §2
SN12C = assay: Antiproliferative activity against human SN12C cells after 48 hrs by SRB assay; conditions: read-out: LC50 (the source's name); procedure, shortened: as §2
T47D = assay: Antiproliferative activity against human T47D cells after 48 hrs by SRB assay; procedure, shortened: as §1
NCI-H23 = assay: Antiproliferative activity against human NCI-H23 cells after 48 hrs by SRB assay; conditions: NCI-H23, 48 h; procedure, shortened: as §1
SF-539 = assay: Antiproliferative activity against human SF539 cells after 48 hrs by SRB assay; conditions: SF-539, 48 h; procedure, shortened: as §1
SF-295 = assay: Antiproliferative activity against human SF295 cells after 48 hrs by SRB assay; conditions: SF-295, 48 h; for CC50: read-out: LC50 (the source's name); procedure, shortened: as §2
M14 = assay: Antiproliferative activity against human M14 cells after 48 hrs by SRB assay; conditions: M14, 48 h, read-out: LC50 (the source's name); procedure, shortened: as §2
U-251 = assay: Antiproliferative activity against human U251 cells after 48 hrs by SRB assay; conditions: U-251, 48 h; procedure, shortened: as §1
SK-MEL-5 = assay: Antiproliferative activity against human SK-MEL-5 cells after 48 hrs by SRB assay; conditions: SK-MEL-5, 48 h; procedure, shortened: as §1
IGROV-1 = assay: Antiproliferative activity against human IGROV1 cells after 48 hrs by SRB assay; conditions: IGROV-1, 48 h; for CC50: read-out: LC50 (the source's name); procedure, shortened: as §2
MDA-MB-231 = assay: Antiproliferative activity against human MDA-MB-231 cells after 48 hrs by SRB assay; conditions: MDA-MB-231, 48 h; procedure, shortened: as §1
MDA-MB-435 = assay: Antiproliferative activity against human MDA-MB-435 cells after 48 hrs by SRB assay; conditions: MDA-MB-435, 48 h, read-out: LC50 (the source's name); procedure, shortened: as §2
NCI/ADR-RES = assay: Antiproliferative activity against human NCI/ADR-RES cells after 48 hrs by SRB assay; procedure, shortened: as §1
Malme-3M = assay: Antiproliferative activity against human MALME-3M cells after 48 hrs by SRB assay; conditions: for CC50: read-out: LC50 (the source's name); procedure, shortened: as §2
HCT-15 = assay: Antiproliferative activity against human HCT15 cells after 48 hrs by SRB assay; conditions: HCT-15, 48 h; for CC50: read-out: LC50 (the source's name); procedure, shortened: as §2
NCI-H322M = assay: Antiproliferative activity against human NCI-H322M cells after 48 hrs by SRB assay; conditions: read-out: LC50 (the source's name); procedure, shortened: as §2
SK-OV-3 = assay: Antiproliferative activity against human SKOV3 cells after 48 hrs by SRB assay; conditions: SK-OV-3, 48 h; for CC50: read-out: LC50 (the source's name); procedure, shortened: as §2
EKVX = assay: Antiproliferative activity against human EKVX cells after 48 hrs by SRB assay; conditions: for CC50: read-out: LC50 (the source's name); procedure, shortened: as §2
HCT-116 = assay: Antiproliferative activity against human HCT116 cells after 48 hrs by SRB assay; conditions: HCT-116, 48 h; procedure, shortened: as §1
CAKI-1 = assay: Antiproliferative activity against human Caki1 cells after 48 hrs by SRB assay; conditions: CAKI-1, 48 h; procedure, shortened: as §1
[2] = read-out: LC50 (the source's name)

Compound: O=C(/C=C/c1cn(-c2ccccc2)nc1-c1ccc([N+](=O)[O-])cc1)c1ccc(Cl)cc1
- GI50 (ACHN): 4.27 µM
- CC50 (ACHN; [2]): > 100 µM
- CC50 (KM12): > 100 µM
- GI50 (OVCAR-8): 6.32 µM
- CC50 (OVCAR-8): > 100 µM
- GI50 (UO-31): 0.1 µM
- CC50 (UO-31): > 100 µM
- CC50 (MCF7): > 100 µM
- GI50 (SNB-75): 1.55 µM
- LC50 (50% lethal concentration) (SNB-75): 24 µM
- GI50 (NCI-H522): 6.41 µM
- LC50 (concentration killing 50% of tumour cells) (NCI-H522): > 100 µM
- GI50 (UACC-257): > 100 µM
- LC50 (concentration killing 50% of cells) (UACC-257): > 100 µM
- CC50 (HOP-92; [2]): > 100 µM
- GI50 (OVCAR-5): > 100 µM
- CC50 (OVCAR-5): > 100 µM
- GI50 (RXF 393): 2.08 µM
- CC50 (RXF 393; [2]): 9.87 µM
- GI50 (TK-10): 3.12 µM
- CC50 (TK-10): > 100 µM
- GI50 (COLO 205): 2.09 µM
- GI50 (A498): 3.14 µM
- CC50 (A498): > 100 µM
- CC50 (HT-29): > 100 µM
- GI50 [1]: 1.86 µM
- LC50 (50% lethal concentration) [1]: > 100 µM
- GI50 (SR): 2.76 µM
- LC50 (50% net cell kill) (SR): > 100 µM
- GI50 (SNB-19): 4.9 µM
- CC50 (SNB-19): > 100 µM
- GI50 (SK-MEL-2): 6.99 µM
- CC50 (SK-MEL-2): 57.9 µM
- GI50 (UACC-62): 11.4 µM
- CC50 (UACC-62): > 100 µM
- CC50 (SN12C): > 100 µM
- GI50 (T47D): 1.12 µM
- CC50 (T47D; [2]): > 100 µM
- GI50 (NCI-H23): 4.99 µM
- CC50 (NCI-H23; [2]): > 100 µM
- GI50 (SF-539): 3.95 µM
- CC50 (SF-539; [2]): > 100 µM
- GI50 (SF-295): 2.32 µM
- CC50 (SF-295): 74.1 µM
- CC50 (M14): > 100 µM
- GI50 (U-251): 2.09 µM
- CC50 (U-251; [2]): > 100 µM
- GI50 (SK-MEL-5): > 100 µM
- CC50 (SK-MEL-5; [2]): > 100 µM
- GI50 (IGROV-1): 3.54 µM
- CC50 (IGROV-1): > 100 µM
- GI50 (MDA-MB-231): 2.45 µM
- CC50 (MDA-MB-231; [2]): > 100 µM
- CC50 (MDA-MB-435): > 100 µM
- GI50 (NCI/ADR-RES): 4.64 µM
- CC50 (NCI/ADR-RES; [2]): > 100 µM
- GI50 (Malme-3M): 2.44 µM
- CC50 (Malme-3M): > 100 µM
- CC50 (HCT-15): > 100 µM
- CC50 (NCI-H322M): > 100 µM
- GI50 (SK-OV-3): 12.5 µM
- CC50 (SK-OV-3): > 100 µM
- GI50 (EKVX): 4.97 µM
- CC50 (EKVX): > 100 µM
- GI50 (HCT-116): 2.75 µM
- CC50 (HCT-116; [2]): > 100 µM
- GI50 (CAKI-1): 4.56 µM
- CC50 (CAKI-1; [2]): > 100 µM

Compound: COc1ccc(C2=NN(C(C)=O)C(c3cn(-c4ccccc4)nc3-c3ccc(Cl)cc3)C2)cc1 (stereo unspecified)
- GI50 (ACHN): 1.82 µM
- CC50 (KM12): > 100 µM
- CC50 (OVCAR-8): > 100 µM
- CC50 (UO-31): > 100 µM
- CC50 (MCF7): > 100 µM
- GI50 (SNB-75): 2.76 µM
- LC50 (50% lethal concentration) (SNB-75): > 100 µM
- GI50 (NCI-H522): 2.2 µM
- LC50 (concentration killing 50% of tumour cells) (NCI-H522): > 100 µM
- GI50 (UACC-257): > 100 µM
- LC50 (concentration killing 50% of cells) (UACC-257): > 100 µM
- GI50 (HOP-92): 0.04 µM
- GI50 (OVCAR-5): 1.81 µM
- CC50 (OVCAR-5): > 100 µM
- GI50 (RXF 393): 1.82 µM
- CC50 (TK-10): > 100 µM
- GI50 (COLO 205): 2.16 µM
- CC50 (A498): > 100 µM
- CC50 (HT-29): > 100 µM
- GI50 [1]: 1.73 µM
- LC50 (50% lethal concentration) [1]: > 100 µM
- GI50 (SR): 1.57 µM
- CC50 (SNB-19): > 100 µM
- CC50 (SK-MEL-2): > 100 µM
- GI50 (UACC-62): 2.4 µM
- CC50 (UACC-62): > 100 µM
- CC50 (SN12C): > 100 µM
- GI50 (T47D): 1.9 µM
- GI50 (NCI-H23): 1.77 µM
- GI50 (SF-539): 1.87 µM
- GI50 (SF-295): 2.48 µM
- CC50 (SF-295): > 100 µM
- CC50 (M14): > 100 µM
- GI50 (U-251): 1.71 µM
- GI50 (SK-MEL-5): 1.79 µM
- CC50 (IGROV-1): > 100 µM
- GI50 (MDA-MB-231): 1.88 µM
- CC50 (MDA-MB-435): > 100 µM
- GI50 (NCI/ADR-RES): 1.8 µM
- CC50 (Malme-3M): > 100 µM
- GI50 (HCT-15): 3.09 µM
- CC50 (HCT-15): > 100 µM
- CC50 (NCI-H322M): > 100 µM
- GI50 (SK-OV-3): 2.14 µM
- CC50 (SK-OV-3): > 100 µM
- CC50 (EKVX): > 100 µM
- GI50 (HCT-116): 1.94 µM
- GI50 (CAKI-1): 1.96 µM
